Results published in ChEMBL document CHEMBL4373647, “Design, synthesis, and antimicrobial evaluation of 1,4-dihydroindeno[1,2-c]pyrazole tethered carbohydrazide hybrids: exploring their in silico ADMET, ergosterol inhibition and ROS inducing potential” (Medchemcomm, 2019).
≈ marks a conversion by molar mass, not a printed value. Calls of active or inactive are those of the source. No cut-off for these calls is given here.

Key:
Candida albicans [1] = assay: Induction of ROS generation in Candida albicans MTCC 3017 assessed as accumulation of intracellular ROS level by measuring fluorescence intensity at 5 to 25 ug/ml after 24 hrs by DCFH-DA probe based fluorimetric assay; format: functional, organism-based
In short: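 C. albicans MTCC 3017 biofilms grown 24 h at 37 °C in 96-well plates, then treated 24 h with compound at 0, 5, 10, 15, 20, 25 µg/mL; untreated cells served as control. Cells then loaded with 10 µM DCFH-DA for 24 h in the dark, and fluorescence read at 485 nm excitation and 535 nm emission. Triplicates.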

Candida albicans [2] = assay: Antifungal activity against Candida albicans MTCC 3017 assessed as inhibition of fungal growth incubated for 24 hrs by agar well diffusion method; format: functional; details: MTCC 3017, 24 h
In short: (§1)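 Candida strains from MTCC, pre-cultured and spread on Mueller Hinton agar. Wells received compound dissolved in 10% DMSO, 125–0.97 µg/mL; miconazole standard over the same range, DMSO negative control. After 24 h at 37 °C, MIC was read as the lowest concentration giving an inhibition zone. Duplicate experiments, means given.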

Pichia kudriavzevii [3] = assay: Antifungal activity against Candida krusei MTCC 3020 assessed as inhibition of fungal growth incubated for 24 hrs by agar well diffusion method; format: functional; details: MTCC 3020, 24 h; in short: as §1
Candida parapsilosis [4] = assay: Fungicidal activity against Candida parapsilosis MTCC 1744 assessed as fungal killing incubated for 24 hrs; format: functional; details: Lodderomyces parapsilosis, MTCC 1744, 24 h
In short: (§2)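 Compound at 125–0.97 µg/mL in Mueller Hinton broth in microcentrifuge tubes, each Candida strain added, held 24 h at 37 °C. 10 µL of the treated suspension plated on Mueller Hinton agar and incubated a further 24 h at 37 °C. MFC is the lowest concentration that kills the strain. Duplicates, means reported.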

Candida albicans [5] = assay: Ratio of MFC to MIC against Candida albicans MTCC 183; format: functional
Candida albicans [6] = assay: Fungicidal activity against Candida albicans MTCC 7315 assessed as fungal killing incubated for 24 hrs; format: functional; details: MTCC 7315, 24 h; in short: as §2
Candida albicans [7] = assay: Ratio of MFC to MIC against Candida albicans MTCC 227; format: functional
In short: (§3)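 MIC by agar well diffusion: Candida lawns on Mueller-Hinton agar, wells loaded with compound in 10% DMSO (125–0.97 µg/mL), 24 h at 37 °C, lowest concentration giving an inhibition zone. MFC: compound in Mueller-Hinton broth (125–0.97 µg/mL) with yeast, 24 h at 37 °C, 10 µL plated on agar, lowest killing concentration after 24 h. Ratio is MFC/MIC.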

Staphylococcus aureus [8] = assay: Antibacterial activity against Staphylococcus aureus MLS-16 MTCC 2940 assessed as inhibition of bacterial growth incubated for 24 hrs by agar well diffusion method; format: functional
In short: (§4)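 Strains from MTCC; inoculum at 0.5 McFarland spread on Mueller-Hinton agar; 6 mm wells loaded with compound over 125–0.97 µg/mL; ciprofloxacin positive control (same range), DMSO negative control. Plates held 24 h at 37 °C; MIC taken as lowest concentration giving a clear inhibition zone. Triplicate runs, mean MIC reported.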

Candida albicans [9] = assay: Ratio of MFC to MIC against Candida albicans MTCC 7315; format: functional; in short: as §3
Pichia sporocuriosa [10] = assay: Antifungal activity against Issatchenkia hanoiensis MTCC 4755 assessed as inhibition of fungal growth incubated for 24 hrs by agar well diffusion method; format: functional; details: MTCC 4755, 24 h; in short: as §1
Nakaseomyces glabratus [11] = assay: Antifungal activity against Candida glabrata MTCC 3019 assessed as inhibition of fungal growth incubated for 24 hrs by agar well diffusion method; format: functional; details: MTCC 3019, 24 h; in short: as §1
Nakaseomyces glabratus [12] = assay: Fungicidal activity against Candida glabrata MTCC 3019 assessed as fungal killing incubated for 24 hrs; format: functional; details: MTCC 3019, 24 h; in short: as §2
Candida albicans [13] = assay: Ratio of MFC to MIC against Candida albicans MTCC 3018; format: functional; in short: as §3
Micrococcus luteus = assay: Antibacterial activity against Micrococcus luteus MTCC 2470 assessed as inhibition of bacterial growth incubated for 24 hrs by agar well diffusion method; format: functional; in short: as §4
Candida parapsilosis [14] = assay: Ratio of MFC to MIC against Candida parapsilosis MTCC 1744; format: functional; in short: as §3
Nakaseomyces glabratus [15] = assay: Ratio of MFC to MIC against Candida glabrata MTCC 3019; format: functional; in short: as §3
Staphylococcus aureus [16] = assay: Antibacterial activity against Staphylococcus aureus MTCC 96 assessed as inhibition of bacterial growth incubated for 24 hrs by agar well diffusion method; format: functional; in short: as §4
Pichia kudriavzevii [17] = assay: Fungicidal activity against Candida krusei MTCC 3020 assessed as fungal killing incubated for 24 hrs; format: functional; details: MTCC 3020, 24 h; in short: as §2
Candida parapsilosis [18] = assay: Antifungal activity against Candida parapsilosis MTCC 1744 assessed as inhibition of fungal growth incubated for 24 hrs by agar well diffusion method; format: functional; details: Lodderomyces parapsilosis, MTCC 1744, 24 h; in short: as §1
Candida albicans [19] = assay: Antifungal activity against Candida albicans MTCC 1637 assessed as inhibition of fungal growth incubated for 24 hrs by agar well diffusion method; format: functional; details: MTCC 1637, 24 h; in short: as §1
Pichia sporocuriosa [20] = assay: Ratio of MFC to MIC against Issatchenkia hanoiensis MTCC 4755; format: functional; in short: as §3
Candida albicans [21] = assay: Antifungal activity against Candida albicans MTCC 183 assessed as inhibition of fungal growth incubated for 24 hrs by agar well diffusion method; format: functional; details: MTCC 183, 24 h; in short: as §1
Candida albicans [22] = assay: Fungicidal activity against Candida albicans MTCC 183 assessed as fungal killing incubated for 24 hrs; format: functional; details: MTCC 183, 24 h; in short: as §2
Candida albicans [23] = assay: Fungicidal activity against Candida albicans MTCC 3018 assessed as fungal killing incubated for 24 hrs; format: functional; details: MTCC 3018, 24 h; in short: as §2
Candida albicans [24] = assay: Fungicidal activity against Candida albicans MTCC 227 assessed as fungal killing incubated for 24 hrs; format: functional; details: MTCC 227, 24 h; in short: as §2
[25] = molecular target: Lanosterol 14-alpha demethylase (Candida albicans (strain SC5314 / ATCC MYA-2876) (Yeast), UniProt P10613); assay: Inhibition of CYP51 in Candida albicans MTCC 3017 assessed as reduction in ergosterol level incubated for 20 hrs by UV-visible spectrophotometry analysis
In short: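 Modified Breivik–Owades sterol method: Mueller Hinton broth with compound at 0, 2, 4, 8, 16 µg/mL, inoculated with single Candida colonies, shaken at 200 rpm for 20 h at 30 °C. Pellets washed and weighed, saponified in 25% alcoholic KOH for 70 min at 90 °C, sterols extracted into n-heptane, diluted 1:5 in ethanol and scanned at 230–310 nm. Triplicates.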

Pseudomonas aeruginosa = assay: Antibacterial activity against Pseudomonas aeruginosa MTCC 2453 assessed as inhibition of bacterial growth incubated for 24 hrs by agar well diffusion method; format: functional; in short: as §4
Candida albicans [26] = assay: Antifungal activity against Candida albicans MTCC 7315 assessed as inhibition of fungal growth incubated for 24 hrs by agar well diffusion method; format: functional; details: MTCC 7315, 24 h; in short: as §1
Candida albicans [27] = assay: Antifungal activity against Candida albicans MTCC 3018 assessed as inhibition of fungal growth incubated for 24 hrs by agar well diffusion method; format: functional; details: MTCC 3018, 24 h; in short: as §1
Candida albicans [28] = assay: Ratio of MFC to MIC against Candida albicans MTCC 1637; format: functional
Candida albicans [29] = assay: Antifungal activity against Candida albicans MTCC 4748 assessed as inhibition of fungal growth incubated for 24 hrs by agar well diffusion method; format: functional; details: MTCC 4748, 24 h; in short: as §1
Candida albicans [30] = assay: Fungicidal activity against Candida albicans MTCC 1637 assessed as fungal killing incubated for 24 hrs; format: functional; details: MTCC 1637, 24 h; in short: as §2
Candida albicans [31] = assay: Antifungal activity against Candida albicans MTCC 227 assessed as inhibition of fungal growth incubated for 24 hrs by agar well diffusion method; format: functional; details: MTCC 227, 24 h; in short: as §1
Candida albicans [32] = assay: Ratio of MFC to MIC against Candida albicans MTCC 4748; format: functional; in short: as §3
Pichia sporocuriosa [33] = assay: Fungicidal activity against Issatchenkia hanoiensis MTCC 4755 assessed as fungal killing incubated for 24 hrs; format: functional; details: MTCC 4755, 24 h; in short: as §2
Candida albicans [34] = assay: Fungicidal activity against Candida albicans MTCC 4748 assessed as fungal killing incubated for 24 hrs; format: functional; details: MTCC 4748, 24 h; in short: as §2
Escherichia coli = assay: Antibacterial activity against Escherichia coli MTCC 739 assessed as inhibition of bacterial growth incubated for 24 hrs by agar well diffusion method; format: functional; in short: as §4
MRC5 = assay: Cytotoxicity against human MRC5 cells incubated for 48 hrs by MTT assay; format: cell-based; details: MRC5, 48 h
In short: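 Normal human lung MRC5 cells grown 24 h in 96-well plates, then exposed to a range of compound concentrations for 48 h. MTT (250 µg/mL) added for 2 h, medium replaced by DMSO, absorbance read at 570 nm. Miconazole positive control, DMSO negative control. Triplicates, mean ± S.D.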

Pichia kudriavzevii [35] = assay: Ratio of MFC to MIC against Candida krusei MTCC 3020; format: functional; in short: as §3
Raoultella planticola = assay: Antibacterial activity against Klebsiella planticola MTCC 530 assessed as inhibition of bacterial growth incubated for 24 hrs by agar well diffusion method; format: functional; in short: as §4
Bacillus subtilis = assay: Antibacterial activity against Bacillus subtilis MTCC 121 assessed as inhibition of bacterial growth incubated for 24 hrs by agar well diffusion method; format: functional; in short: as §4

Sequence of Lanosterol 14-alpha demethylase (P10613 whole entry): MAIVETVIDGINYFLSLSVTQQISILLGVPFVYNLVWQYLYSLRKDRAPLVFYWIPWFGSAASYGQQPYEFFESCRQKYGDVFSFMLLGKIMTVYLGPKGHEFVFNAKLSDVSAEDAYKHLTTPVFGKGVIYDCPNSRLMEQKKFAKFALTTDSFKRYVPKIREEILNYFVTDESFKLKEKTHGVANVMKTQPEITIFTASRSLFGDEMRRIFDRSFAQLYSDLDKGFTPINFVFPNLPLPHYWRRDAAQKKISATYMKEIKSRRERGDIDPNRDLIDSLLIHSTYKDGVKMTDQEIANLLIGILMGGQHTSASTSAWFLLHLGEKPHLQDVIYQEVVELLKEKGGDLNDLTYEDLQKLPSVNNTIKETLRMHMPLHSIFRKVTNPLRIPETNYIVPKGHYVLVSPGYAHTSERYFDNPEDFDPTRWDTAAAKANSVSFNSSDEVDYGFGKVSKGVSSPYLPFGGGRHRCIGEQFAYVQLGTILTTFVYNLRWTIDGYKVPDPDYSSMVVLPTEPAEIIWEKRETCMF

Q: For `Clc1ccc(COC(Cn2ccnc2)c2ccc(Cl)cc2Cl)c(Cl)c1` (stereo unspecified) [MICONAZOLE], which Activity (Candida albicans [1]) is on record?
A: Active

Q: What about the MIC (Candida albicans [2]) of the same compound?
A: 3.9 µg/mL (≈ 9.37 µM)

Q: What about the MIC (Pichia kudriavzevii [3]) of the same compound?
A: 3.9 µg/mL (≈ 9.37 µM)

Q: What about the MFC (Candida parapsilosis [4]) of the same compound?
A: 7.8 µg/mL (≈ 18.7 µM)

Q: What about the Ratio (Candida albicans [5]) of the same compound?
A: 2

Q: What about the MFC (Candida albicans [6]) of the same compound?
A: 7.8 µg/mL (≈ 18.7 µM)

Q: What about the Ratio (Candida albicans [7]) of the same compound?
A: 2

Q: What about the MIC (Staphylococcus aureus [8]) of the same compound?
A: inactive

Q: And the Ratio (Candida albicans [9])?
A: 2

Q: And the MIC (Pichia sporocuriosa [10])?
A: 3.9 µg/mL (≈ 9.37 µM)

Q: What about the MIC (Nakaseomyces glabratus [11]) of the same compound?
A: 3.9 µg/mL (≈ 9.37 µM)

Q: And the MFC (Nakaseomyces glabratus [12])?
A: 7.8 µg/mL (≈ 18.7 µM)

Q: What about the Ratio (Candida albicans [13]) of the same compound?
A: 2

Q: And the MIC (Micrococcus luteus)?
A: inactive

Q: And the Ratio (Candida parapsilosis [14])?
A: 2

Q: What about the Ratio (Nakaseomyces glabratus [15]) of the same compound?
A: 2

Q: And the MIC (Staphylococcus aureus [16])?
A: inactive

Q: And the MFC (Pichia kudriavzevii [17])?
A: 7.8 µg/mL (≈ 18.7 µM)

Q: What about the MIC (Candida parapsilosis [18]) of the same compound?
A: 3.9 µg/mL (≈ 9.37 µM)

Q: What about the MIC (Candida albicans [19]) of the same compound?
A: 3.9 µg/mL (≈ 9.37 µM)

Q: What about the Ratio (Pichia sporocuriosa [20]) of the same compound?
A: 2

Q: And the MIC (Candida albicans [21])?
A: 3.9 µg/mL (≈ 9.37 µM)

Q: And the MFC (Candida albicans [22])?
A: 7.8 µg/mL (≈ 18.7 µM)

Q: And the MFC (Candida albicans [23])?
A: 7.8 µg/mL (≈ 18.7 µM)

Q: And the MFC (Candida albicans [24])?
A: 7.8 µg/mL (≈ 18.7 µM)

Q: What about the “inhibition (INH)” value [25] of the same compound?
A: Dose-dependent effect

Q: What about the MIC (Pseudomonas aeruginosa) of the same compound?
A: inactive

Q: What about the MIC (Candida albicans [26]) of the same compound?
A: 3.9 µg/mL (≈ 9.37 µM)

Q: And the MIC (Candida albicans [27])?
A: 3.9 µg/mL (≈ 9.37 µM)

Q: And the Ratio (Candida albicans [28])?
A: 2

Q: And the MIC (Candida albicans [29])?
A: 3.9 µg/mL (≈ 9.37 µM)

Q: What about the MFC (Candida albicans [30]) of the same compound?
A: 7.8 µg/mL (≈ 18.7 µM)

Q: What about the MIC (Candida albicans [31]) of the same compound?
A: 3.9 µg/mL (≈ 9.37 µM)

Q: What about the Ratio (Candida albicans [32]) of the same compound?
A: 2

Q: And the MFC (Pichia sporocuriosa [33])?
A: 7.8 µg/mL (≈ 18.7 µM)

Q: And the MFC (Candida albicans [34])?
A: 7.8 µg/mL (≈ 18.7 µM)

Q: What about the MIC (Escherichia coli) of the same compound?
A: inactive

Q: And the IC50 (MRC5)?
A: 61.7 µg/mL (≈ 148 µM)

Q: What about the Ratio (Pichia kudriavzevii [35]) of the same compound?
A: 2

Q: And the MIC (Raoultella planticola)?
A: inactive

Q: What about the MIC (Bacillus subtilis) of the same compound?
A: inactive
